Values joined by “and” are separate entries in the source; they are usually repeats but may differ in a detail not shown here. Equal entries are not always repeated. “Also recorded” adds a separate entry of the source.
Experiments:
α1A-AR = target: T1, α1A-AR (Homo sapiens, UniProt P35348); assay: Western blot analysis of α1A-AR level in α1A-AR stably transfected HEK293 cells; format: cell-based; details: for DC50: read-out: DC50 (concentration required for 50% protein degradation) of α1A-AR, α1A-AR stably transfected HEK293 cells, 12 h, Western blot; for effect on α1A-AR level (Western blot, in words): α1A-AR HEK293 cells, indicated concentrations 12 h, 3 μmol/L for indicated time
T1 sequence (P35348 1-466): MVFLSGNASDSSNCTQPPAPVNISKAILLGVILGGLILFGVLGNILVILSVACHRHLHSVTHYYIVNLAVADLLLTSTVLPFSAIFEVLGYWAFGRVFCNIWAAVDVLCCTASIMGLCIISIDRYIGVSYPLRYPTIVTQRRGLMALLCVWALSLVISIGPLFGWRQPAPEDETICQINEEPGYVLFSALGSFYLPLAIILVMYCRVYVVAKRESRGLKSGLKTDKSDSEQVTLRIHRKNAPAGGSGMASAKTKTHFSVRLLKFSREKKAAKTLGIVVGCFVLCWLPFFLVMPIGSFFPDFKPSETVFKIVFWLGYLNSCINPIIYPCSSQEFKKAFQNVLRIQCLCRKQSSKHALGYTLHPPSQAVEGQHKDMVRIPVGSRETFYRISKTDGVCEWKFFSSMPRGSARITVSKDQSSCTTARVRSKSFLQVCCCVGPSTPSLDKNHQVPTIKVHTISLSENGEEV

PC-3 cells = assay: CCK-8 antiproliferation assay on PC-3 cells; format: cell-based; details: for antiproliferation activity on PC-3 cells (in words): 1–100 μmol/L, 48 h; for IC50: Homo sapiens, PC-3, 48 h, read-out: antiproliferative activity IC50
Summary of the method: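 PC-3 cells in RPMI-1640 with 10% FBS, 37 °C, 5% CO2. Seeded at 5000 cells/well, left 24 h, then exposed to test compound for 48 h; controls received DMSO only. CCK-8 reagent (WST-8/PMS) was added for 1 h at 37 °C and absorbance read at 450 nm. Viability was calculated against untreated-cell and cell-free blank wells.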

α1B-AR = target: T2, α1B-AR (Homo sapiens, UniProt P35368); assay: Western blot analysis of α1B-AR level in stably transfected HEK293 cells; format: cell-based; details: 12 h
T2 sequence (P35368 1-520): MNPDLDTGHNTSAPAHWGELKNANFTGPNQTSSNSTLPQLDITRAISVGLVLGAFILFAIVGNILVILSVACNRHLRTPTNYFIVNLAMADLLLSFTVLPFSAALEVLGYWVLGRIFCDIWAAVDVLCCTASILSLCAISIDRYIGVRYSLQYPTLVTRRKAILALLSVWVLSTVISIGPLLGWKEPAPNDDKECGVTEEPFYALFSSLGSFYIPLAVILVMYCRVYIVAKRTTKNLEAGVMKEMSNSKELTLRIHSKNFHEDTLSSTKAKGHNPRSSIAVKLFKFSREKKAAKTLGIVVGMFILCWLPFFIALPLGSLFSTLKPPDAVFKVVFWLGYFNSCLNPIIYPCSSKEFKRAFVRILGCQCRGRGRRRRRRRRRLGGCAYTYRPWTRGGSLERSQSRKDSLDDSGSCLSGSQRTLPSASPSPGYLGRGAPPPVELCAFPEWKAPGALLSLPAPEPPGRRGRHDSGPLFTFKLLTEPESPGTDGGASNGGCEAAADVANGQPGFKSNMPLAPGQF

α1D-AR = target: T3, α1D-AR (Homo sapiens, UniProt P25100); assay: Western blot analysis of α1D-AR level in stably transfected HEK293 cells; format: cell-based; details: 12 h
T3 sequence (P25100 1-572): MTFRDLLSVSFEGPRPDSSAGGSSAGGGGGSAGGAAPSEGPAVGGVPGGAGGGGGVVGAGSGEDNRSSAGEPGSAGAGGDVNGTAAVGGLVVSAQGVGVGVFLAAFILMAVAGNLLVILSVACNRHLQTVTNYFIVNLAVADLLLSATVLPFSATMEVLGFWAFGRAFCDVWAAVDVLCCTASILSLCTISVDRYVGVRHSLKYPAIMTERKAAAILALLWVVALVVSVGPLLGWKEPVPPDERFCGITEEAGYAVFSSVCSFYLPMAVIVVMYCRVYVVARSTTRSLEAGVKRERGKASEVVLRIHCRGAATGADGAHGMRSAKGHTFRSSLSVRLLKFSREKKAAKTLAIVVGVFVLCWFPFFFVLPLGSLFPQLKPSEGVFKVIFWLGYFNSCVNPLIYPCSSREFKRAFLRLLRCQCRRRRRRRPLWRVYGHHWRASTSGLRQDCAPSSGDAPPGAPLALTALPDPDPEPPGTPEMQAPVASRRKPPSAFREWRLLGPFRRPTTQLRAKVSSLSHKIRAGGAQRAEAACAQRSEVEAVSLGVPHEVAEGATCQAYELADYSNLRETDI

[1] = test system: PC-3 derived prostate cancer xenografts; assay: PC-3 tumor xenograft model in nude mice; format: in vivo; details: 50 mg/kg daily intraperitoneal, two weeks
Summary of the method: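 Four-week-old nude mice were given PC-3 cells subcutaneously (10⁶ cells/mouse). At 400 mm³ tumour volume they were split into two groups (n = 5). Each group received test compound or vehicle (10% DMSO + 10% PEG400 + 80% saline) i.p. daily for two weeks. Caliper tumour volume and body weight were taken every 2–3 days. Tumours were harvested 12 h after the last dose.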

SMILES	DC50 (α1A-AR)	effect on α1A-AR level (Western blot, in words) (α1A-AR)	IC50 (PC-3 cells)	antiproliferation activity on PC-3 cells (in words) (PC-3 cells)	also measured
COc1cc2nc(N3CCN(C(=O)c4cn(CCOCCOCCOCC(=O)Nc5cccc6c5C(=O)N(C5CCC(=O)N(C)C5=O)C6=O)nn4)CC3)nc(N)c2cc1OC (centres unmarked) [Compound 11, 2-(2-(2-(2-(4-(4-(4-Amino-6,7-dimethoxyquinazolin-2-yl)piperazine-1-carbonyl)-1H-1,2,3-triazol-1-yl)ethoxy)ethoxy)ethoxy)-N-(2-(1-methyl-2,6-dioxopiperidin-3-yl)-1,3-dioxoisoindolin4-yl)acetamide]		incapable of inducing α1A-AR degradation			
COc1cc2nc(N3CCN(C(=O)c4ccco4)CC3)nc(N)c2cc1OC [Prazosin, prazosin, reference compound]			11.7 µM		

The next lines start with results.

DC50 (α1A-AR)	effect on α1A-AR level (Western blot, in words) (α1A-AR)	IC50 (PC-3 cells)	SMILES	antiproliferation activity on PC-3 cells (in words) (PC-3 cells)	also measured
~4.32 µM			COc1cc2nc(N3CCN(C(=O)c4cn(CCOCC(=O)Nc5cccc6c5C(=O)N(C5CCC(=O)NC5=O)C6=O)nn4)CC3)nc(N)c2cc1OC (centres unmarked) [Compound 9a, 2-(2-(4-(4-(4-Amino-6,7-dimethoxyquinazolin-2-yl)piperazine-1-carbonyl)-1H-1,2,3-triazol-1-yl)ethoxy)-N-(2-(2,6-dioxopiperidin-3-yl)-1,3-dioxoisoindolin-4-yl)acetamide]	concentration-dependent antiproliferation activities	
	did not show too much effect		COc1cc2nc(N3CCN(C(=O)c4cn(CCOCCOCC(=O)Nc5cccc6c5C(=O)N(C5CCC(=O)NC5=O)C6=O)nn4)CC3)nc(N)c2cc1OC (centres unmarked) [Compound 9b, 2-(2-(2-(4-(4-(4-Amino-6,7-dimethoxyquinazolin-2-yl)piperazine-1-carbonyl)-1H-1,2,3-triazol-1-yl)ethoxy)ethoxy)-N-(2-(2,6-dioxopiperidin-3-yl)-1,3-dioxoisoindolin-4-yl)acetamide]	much less influence	
~2.86 µM and 2.86 µM		6.12 µM	COc1cc2nc(N3CCN(C(=O)c4cn(CCOCCOCCOCC(=O)Nc5cccc6c5C(=O)N(C5CCC(=O)NC5=O)C6=O)nn4)CC3)nc(N)c2cc1OC (centres unmarked) [Compound 9c, 2-(2-(2-(2-(4-(4-(4-Amino-6,7-dimethoxyquinazolin-2-yl)piperazine-1-carbonyl)-1H-1,2,3-triazol-1-yl)ethoxy)ethoxy)ethoxy)-N-(2-(2,6-dioxopiperidin-3-yl)-1,3-dioxoisoindolin-4-yl)acetamide]	concentration-dependent antiproliferation activities	Dmax (α1A-AR; HEK293, read-out: maximal level of degradation (Dmax) of α1A-AR): 94%; time for α1A-AR level to recover to basal level after washout (α1A-AR; after 12 h pretreatment with 10 μmol/L, cells washed thoroughly): approximately 24 h; α1A-AR degradation after bortezomib pretreatment (in words) (α1A-AR; pretreatment of cells using bortezomib for more than 7 h): could no longer trigger the degradation; degradation activity for α1B-AR (in words) (α1B-AR): no degradation activity; influence on α1D-AR level (in words) (α1D-AR): slight influence; average tumor size and mass vs vehicle-treated group (in words) [1]: noticeably decreased; body weight (in words) ([1]; nude mice): without noticeable loss of body weight; effect on tumor growth (in words) ([1]; nude mice with PC-3 xenografts): significant antitumor effect; also recorded: significant suppression of tumor growth

From PMC7563999 (Acta Pharmaceutica Sinica. B, 2020)
